In one series the target is T1, Adenosine receptor A1 (Homo sapiens, UniProt P30542).
T1 sequence (P30542 whole entry): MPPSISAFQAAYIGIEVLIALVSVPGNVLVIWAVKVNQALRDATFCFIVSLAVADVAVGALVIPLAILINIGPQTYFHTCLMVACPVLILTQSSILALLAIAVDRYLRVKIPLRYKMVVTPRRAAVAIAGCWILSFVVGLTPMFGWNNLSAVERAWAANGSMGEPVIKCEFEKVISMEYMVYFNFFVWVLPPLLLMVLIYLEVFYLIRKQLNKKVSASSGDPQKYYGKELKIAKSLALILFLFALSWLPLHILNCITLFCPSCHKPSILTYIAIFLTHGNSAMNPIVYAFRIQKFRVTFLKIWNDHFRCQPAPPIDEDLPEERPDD
The series can be described thus: Binding affinity using [125I]ABA against human Adenosine A1 receptor.

Series [1] deals with Adenosine receptors; A1 & A3 (Homo sapiens) (UniProt P30542+P0DMS8). Description: Ratio of binding affinity for human adenosine A1 and A3 receptors. The series is classed as protein assay.
In series [2] the target is T2, Adenosine receptor A3 (Homo sapiens, UniProt P0DMS8).
T2 sequence (P0DMS8 whole entry): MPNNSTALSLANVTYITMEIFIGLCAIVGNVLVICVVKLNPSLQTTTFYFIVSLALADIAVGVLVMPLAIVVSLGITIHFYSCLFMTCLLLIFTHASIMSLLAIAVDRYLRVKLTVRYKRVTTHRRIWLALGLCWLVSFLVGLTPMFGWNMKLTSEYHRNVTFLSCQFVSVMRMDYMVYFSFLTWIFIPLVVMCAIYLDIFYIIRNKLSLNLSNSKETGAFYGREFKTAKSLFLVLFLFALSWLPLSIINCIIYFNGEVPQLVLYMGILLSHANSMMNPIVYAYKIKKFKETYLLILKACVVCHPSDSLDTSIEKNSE
The series can be described thus: Binding affinity using [125I]ABA against human Adenosine A3 receptor.

Series [3] in a line: Tested for pKa value of compound. The format is physicochemical.
Series [4] concerns the target T2, Adenosine receptor A3. The series can be described thus: Inhibition of isoproterenol-stimulated cAMP accumulation in HEK 293 cells expressing human Adenosine A3 receptor. The format is functional, cell-based, HEK293. The procedure, abridged:
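Functional assay in HEK 293 cells with recombinant human A3 receptors. Cells are stimulated with isoproterenol, and the drop in cAMP accumulation is measured over a concentration–response range. EC50 comes from the curve. Mean and SEM of three experiments, each run in duplicate.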
A general note: Changes in cAMP serve as a functional read-out for many G protein-coupled receptors.

These results are taken from ChEMBL document CHEMBL1145953 (J Med Chem, 2003).

By Ki is commonly meant the equilibrium dissociation constant of an inhibitor or competing ligand from its target. Higher therefore signals a looser hold on the target. As for `CNC(=O)[C@H]1O[C@@H](n2cnc3c(NC)ncnc32)[C@H](O)[C@@H]1O`, the Ki on Adenosine receptor A1 is 0.065 µM; on Adenosine receptor A3 [2] it was 0.0048 µM. The Ratio in series [1] turned out to be 13.

Turning to `CNC(=O)[C@H]1O[C@@H](n2cnc3c(NC)ncnc32)[C@H](O)[C@@H]1N`, in series [1], the Ratio came out at 194. The same compound registered a Ki at Adenosine receptor A3 [2] of 0.12 µM.

Usually pKa stands for the negative logarithm of the acid dissociation constant. High values mean a weaker acid or stronger base, low ones a stronger acid or weaker base. In general, EC50 refers to the concentration at which the effect is half-maximal. A low value points to a more potent agent. As to `CNC(=O)[C@H]1O[C@@H](n2cnc3c(NCc4cc(Cl)ccc4OCc4cc(C)no4)ncnc32)[C@H](O)[C@@H]1N`, the Ki was 7.3 µM on Adenosine receptor A1 and 0.0058 µM on Adenosine receptor A3 [2]. The same compound registered a pKa in series [3] of 6.25. In addition, at Adenosine receptor A3 [4], it took 0.0034 µM to reach a half-maximal effect (EC50).

On to `CNC(=O)[C@H]1O[C@@H](n2cnc3c(NCc4cccc(I)c4)ncnc32)[C@H](O)[C@@H]1N`, for which the figures for the Ki on Adenosine receptor A1 and at Adenosine receptor A3 [2] were 4.6 µM and 0.072 µM, respectively. In addition, in series [1], the Ratio is 64.

For `CNC(=O)[C@H]1O[C@@H](n2cnc3c(NCc4cc(Cl)ccc4OCc4cc(C)no4)ncnc32)[C@H](O)[C@@H]1O`, the Ki on Adenosine receptor A1 is 0.068 µM; at Adenosine receptor A3 [2] it was 0.0016 µM. For the same compound, the Ratio in series [1] came to 42.
